hK5 inh – human KLK5 protease inhibitors, primary screen, biochemical, 1536-well. hit rate 0.59% among 210,000. Kallikrein-5 (Homo sapiens), Q9Y337. recombinant hK5, fluorogenic AMC substrate cleavage. inhibition, % at 5 µM. AID 873, 2007;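 active = inhibition of 40% or more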
Calpain2 inh – inhibitors of pig calpain II, primary screen, biochemical, fluorogenic peptide substrate, 1536-well. purified calpain II, 30 min. inhibition, % at 16 µM. AID 1236, 2008. hit rate 0.37% among 220,000;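 active = inhibition above about 50%, limit read from the data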
FXIa inh 1536 – human FXIa protease inhibitors, primary screen, biochemical, 1536-well. Coagulation factor XI (Homo sapiens), P03951. purified FXIa, Boc-Glu-Ala-Arg-AMC fluorogenic substrate. inhibition, % at 5 µM. hit rate 0.14% among 220,000. AID 798, 2007;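 active = inhibition of at least 40%; inactive = inhibition below 40%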;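 note: fluorescence of freed AMC excited at 355 nm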
Target sequence (P03951 19-387 limits assumed): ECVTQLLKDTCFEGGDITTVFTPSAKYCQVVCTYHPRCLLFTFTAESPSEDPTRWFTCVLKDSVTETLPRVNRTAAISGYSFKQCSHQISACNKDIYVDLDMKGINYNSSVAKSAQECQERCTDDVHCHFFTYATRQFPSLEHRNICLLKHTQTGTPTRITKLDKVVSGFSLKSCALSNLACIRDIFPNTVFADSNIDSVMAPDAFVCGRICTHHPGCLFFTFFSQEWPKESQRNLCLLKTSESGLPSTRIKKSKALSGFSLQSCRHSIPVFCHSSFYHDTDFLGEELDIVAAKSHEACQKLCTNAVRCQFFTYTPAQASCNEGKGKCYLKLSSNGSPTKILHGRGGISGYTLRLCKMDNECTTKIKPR
Target sequence (P03951 388-625 limits assumed): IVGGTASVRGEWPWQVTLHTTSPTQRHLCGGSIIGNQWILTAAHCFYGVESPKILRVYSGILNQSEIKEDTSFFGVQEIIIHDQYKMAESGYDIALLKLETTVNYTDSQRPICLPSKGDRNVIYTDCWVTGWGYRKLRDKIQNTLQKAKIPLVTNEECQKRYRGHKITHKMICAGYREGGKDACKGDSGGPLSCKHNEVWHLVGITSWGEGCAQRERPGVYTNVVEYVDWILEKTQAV
Thrombin inh – human alpha-thrombin inhibitors, primary screen, counter-screen for coagulation protease inhibitor project, biochemical, 1536-well, fluorogenic AMC substrate; Prothrombin (Homo sapiens), P00734; Boc-VPR-AMC fluorogenic substrate cleavage; inhibition, % at 5 µM; hit rate 0.26% among 220,000;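 active = inhibition at or above 40%; inactive = inhibition below 40%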
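System: Human alpha-thrombin protein | Medium: pH 7.5 Tris (50 mM) with NaCl 150 mM, Tween 20 0.05% | Times: Enzyme reaction carried out at room temperature | Detection: AMC fluorescence, 355/460 nm | Evaluation: Percent inhibition scaled between no-compound controls and no-enzyme blanks | Benchmarks: Enzyme without compound as high, wells lacking enzyme as low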
FXIIa inh – human FXIIa protease inhibitors, primary screen, biochemical, 1536-well | Coagulation factor XII (Homo sapiens), P00748 | purified FXIIa, Boc-QGR-AMC fluorogenic substrate, 2 h | inhibition, % at 5 µM | hit rate 0.3% among 220,000; in the data active = inhibition above about 40%
A number is an active result; n = inactive; x = no result given. The list is not random: actives were taken first. Their share in the collection is about 1.4%.

SMILES	hK5 inh	Calpain2 inh	FXIa inh 1536	Thrombin inh	FXIIa inh
N#Cc1c(-c2cccs2)nc(SCC(=O)c2cccs2)[nH]c1=O	70.9	n	n	n	n
O=C(Nc1ccon1)c1cccc(S(=O)(=O)N2CCCCC2)c1	n	n	n	n	n
CCOC(=O)c1cccc(NC(=O)CCS(=O)(=O)c2ccc(Br)s2)c1	n	n	n	n	n
Cc1cccc(-n2c(O)c(C=Nc3ccc(O)cc3)c3ccccc3c2=O)n1	n	n	n	n	n
Cc1ccc(NC(=S)NC(C)CCc2ccccc2)cc1C (stereo unspecified)	n	64	n	n	n
O=[N+]([O-])c1ccccc1CNc1ccc(F)c(Cl)c1	n	n	n	n	n
CC(=O)c1c(C)[nH]c(C(=O)CSc2nnc(C)s2)c1C	52	n	n	n	n
O=C(Cc1ccc([N+](=O)[O-])cc1)Nc1ccc(Cl)cc1	n	n	n	n	n
CC1=C(C(=O)N(C)C)C(c2ccc(N3CCOCC3)cc2)NC(=O)N1 (stereo unspecified)	n	n	n	n	n
c1ccc(-c2n[nH]c3c2CCC3)cc1	50.5	n	n	n	n
Cc1cc(C)nc(Nc2ccccc2Br)n1	59	n	n	45	n
COc1ccc2[nH]c(=O)c(CN(CCO)S(=O)(=O)c3ccc(C)cc3)cc2c1	n	n	n	n	n
Cn1nc(C(=O)Nc2nc(-c3ccc(F)cc3)cs2)ccc1=O	61	n	105	n	n
C=C(C)CNC(=S)N/N=C/c1ccc([N+](=O)[O-])cc1	n	n	n	n	n
Cc1ccc(NC(=S)NCCC(c2ccccc2)c2ccccc2)c(C)c1	n	n	n	n	n
COc1cccc(-c2n[nH]c3c2CCC3)c1	n	n	n	n	n
Cc1ccc(Cn2c(SC3CCOC3=O)nc3ccccc3c2=O)cc1 (stereo unspecified)	n	n	n	n	n
CCOc1ccc(OCc2ccc(C(=O)N3CCCC(C)C3)cc2)cc1 (stereo unspecified)	n	71	n	n	n
Cc1ccc(N=Cc2c(O)n(-c3ccc4c(c3)OCO4)c(=O)c3ccccc23)cc1	n	n	n	n	43
CC(C)(C)OC(=O)NCCCCCNC(=O)c1[nH]cnc1C(=O)N[C@@H](CCCCNC(=O)OC(C)(C)C)C(=O)OC(C)(C)C	n	54.4	n	n	n
Nc1nc(SCc2ccc(Cl)c(Cl)c2)n[nH]1	n	n	n	n	n
Cc1ccc(C2/C(=C(/O)c3cnn(-c4ccccc4)c3C)C(=O)C(=O)N2CCN2CCOCC2)o1 (stereo unspecified)	n	n	n	n	n
O=C(Nc1ccc(F)cc1)/C(Cl)=C/c1ccccc1	n	n	n	n	n
CC(C)C[C@H](NC(=O)c1nc[nH]c1C(=O)NCc1ccccc1)C(=O)OC(C)(C)C	n	60.2	n	n	n
Cc1nnc(Oc2ccccc2)c2ccccc12	n	n	n	n	n
SMILES	hK5 inh	Calpain2 inh	FXIa inh 1536	Thrombin inh	FXIIa inh
COc1cc(CNc2ccc(O)cc2)cc(Br)c1OCc1ccccc1	x	63.8	n	n	n
CCOC(=O)c1c2c(c(=S)n(-c3ccccc3)c1N)CCC2	n	51	n	n	n
COCCNC(=S)NN=C1CCCCCC1	41	n	n	47	54
COc1cc(S(=O)(=O)N2CCOCC2)ccc1NC(=O)COC(=O)COc1ccccc1	n	n	n	50	n
O=C(COc1cc(Cl)c(Cl)cc1Cl)N1CCN(c2ccccn2)CC1	n	n	n	54	n
CCOC(=O)Cn1c(=O)oc2cc(S(=O)(=O)NCCCc3ccccc3)ccc21	n	n	n	n	n
O=C(COC(=O)c1ccccc1Br)NCCc1ccc(F)cc1	n	n	n	n	n
Cc1ccc(C(=O)C(NC(=O)c2ccco2)N2CCOCC2)cc1 (stereo unspecified)	44	n	n	n	n
COc1ccc2[nH]c(C(=O)O)c(CCN3C(=O)c4cccc([N+](=O)[O-])c4C3=O)c2c1	n	n	n	n	n
O=[N+]([O-])/C(C(Cl)=C(Cl)Cl)=C(/Sc1ccccc1)N1CCCCC1	n	n	n	n	n
CCOc1ccc(NC(=S)N(C)C)cc1	n	n	n	n	n
O=C(Cn1[nH]c(=O)c2ccccc2c1=O)Nc1cccc(S(=O)(=O)N2CCCCCC2)c1	n	n	51.7	n	x
O=C(CCn1ccc2ccccc21)NC1CCCc2ccccc21 (stereo unspecified)	n	n	n	n	n
Cc1csc(NC(=O)C2CCN(S(=O)(=O)c3ccc4c(c3)oc(=O)n4C)CC2)n1	n	n	n	n	n
CNC(=S)NNC(=O)c1ccccc1F	n	90	n	n	n
O=C1CN(C(=O)/C=C/c2ccco2)c2ccccc2N1	n	n	n	n	n
O=C(NCc1cccs1)c1cccc(Nc2nc3ccc(Br)cc3[nH]2)c1	n	55	n	n	n
COc1cccc(-c2nn(-c3ccccc3)cc2CN(C)Cc2ccno2)c1	n	n	n	n	n
O=c1oc(-c2ccc(Br)o2)nc2ccccc12	n	n	n	n	46.3
COc1ccc(CCN(C)C(=O)C2CCN(Cc3cccc(OC)c3OC)CC2)cc1OC	n	n	n	n	n
COc1ccc(C(OC(=O)c2ccco2)C(=O)NC(C)(C)C)cc1 (stereo unspecified)	n	n	n	n	n
COc1ccccc1NC(=O)Nc1ccccc1C(=O)NCCCN1CCOCC1	n	n	n	n	n
Cn1c(SCC(=O)NC(C)(C)C)nnc1-c1ccc(C(C)(C)C)cc1	41.5	n	n	n	n
O=C(CCN1C(=O)/C(=C/c2ccc3c(c2)OCO3)SC1=S)Nc1ccccc1	n	58	n	n	n
CC(C)c1ccc(NC(=O)c2ccc(Br)o2)cc1	n	n	n	n	50
SMILES	hK5 inh	Calpain2 inh	FXIa inh 1536	Thrombin inh	FXIIa inh
Cc1ccnc(NC(=O)c2ccc(S(=O)(=O)c3ccccc3)cc2)c1	n	n	n	n	n
CC(=O)NNC(=O)c1sc(=S)n2c1[nH]c(=O)c1sccc12	n	n	n	n	n
N=C1/C(=C\c2ccc(OC(=O)c3ccco3)cc2)C(=O)N=C2SC=NN12	58	n	n	n	n
CN(c1ccccc1)S(=O)(=O)c1cccc(NC(=O)c2cc(=O)c3ccccc3o2)c1	n	n	n	n	n
CCC(=O)N1CCc2cc(S(=O)(=O)CCC(=O)NCc3ccc4c(c3)OCO4)ccc21	41	n	n	n	n
C=CCn1c(SCc2c(C)noc2C)nc2cc(C(=O)O)ccc2c1=O	n	n	n	46.1	n
CN1CCC(=NNC(=O)c2cn(-c3ccccc3)nc2-c2ccccc2)CC1	n	n	n	n	n

Screening results deposited in PubChem BioAssay by several laboratories.
